Measurements from ChEMBL document CHEMBL4020837, “Identification of Eukaryotic Translation Elongation Factor 1-α 1 Gamendazole-Binding Site for Binding of 3-Hydroxy-4(1 H)-quinolinones as Novel Ligands with Anticancer Activity” (J Med Chem, 2018).
Values belong to the molecule of their own block, whether it stands above or below them. Active and inactive are the calls of the source. The calls are words filed in the database; no cut-off is given here.

Assays:
[1] = molecular target: T1, Elongation factor 1-alpha 1 (Homo sapiens) (UniProt P68104); test: Binding affinity to eEF1A1 in human CCRF-CEM cells after 30 mins by HPLC-MS based SDS-PAGE analysis; assay type: cell-based
T1 sequence (whole entry): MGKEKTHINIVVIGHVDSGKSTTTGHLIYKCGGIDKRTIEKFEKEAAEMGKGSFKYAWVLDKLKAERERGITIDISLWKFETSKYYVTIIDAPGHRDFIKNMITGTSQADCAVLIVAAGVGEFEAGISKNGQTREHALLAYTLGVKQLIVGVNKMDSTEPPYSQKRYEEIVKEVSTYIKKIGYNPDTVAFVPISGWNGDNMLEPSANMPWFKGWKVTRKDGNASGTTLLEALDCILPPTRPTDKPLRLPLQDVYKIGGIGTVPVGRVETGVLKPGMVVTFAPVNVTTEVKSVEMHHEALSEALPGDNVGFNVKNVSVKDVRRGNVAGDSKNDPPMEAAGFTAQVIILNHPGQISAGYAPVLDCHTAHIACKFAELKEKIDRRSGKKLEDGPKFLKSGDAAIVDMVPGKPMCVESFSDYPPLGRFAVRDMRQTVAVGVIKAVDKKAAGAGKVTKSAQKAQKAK
Method in brief: (§1)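 Biotinylated 3-HQ ligands (one linked via the quinolinone benzene ring, one via the 2-phenyl ring) were immobilized on streptavidin magnetic beads and incubated with total protein lysate from CCRF-CEM cells. Bound proteins were released, resolved by SDS-PAGE, and identified by mass spectrometry.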

[2] = molecular target: Pyruvate kinase PKM (Homo sapiens) (UniProt P14618); test: Binding affinity to PKM2 in human CCRF-CEM cells after 30 mins by HPLC-MS based SDS-PAGE analysis; assay type: cell-based; method in brief: as §1
[3] = molecular target: Actin, cytoplasmic 1 (Homo sapiens) (UniProt P60709); test: Binding affinity to beta-actin in human CCRF-CEM cells after 30 mins by HPLC-MS based SDS-PAGE analysis; assay type: cell-based; method in brief: as §1
[4] = molecular target: T1, Elongation factor 1-alpha 1 (Homo sapiens); test: Binding affinity to eEF1A1 in human CCRF-CEM cells after 30 mins by Western blot method; assay type: cell-based
[5] = molecular target: Pyruvate kinase PKM (Homo sapiens) (UniProt P14618); test: Binding affinity to PKM2 in human CCRF-CEM cells after 30 mins by Western blot method; assay type: cell-based
[6] = molecular target: Actin, cytoplasmic 1 (Homo sapiens) (UniProt P60709); test: Binding affinity to beta-actin in human CCRF-CEM cells after 30 mins by Western blot method; assay type: cell-based
[7] = molecular target: T1, Elongation factor 1-alpha 1 (Homo sapiens); test: Binding affinity to recombinant human eEF1A1 expressed in HEK293 cells by ITC
Method in brief: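 Isothermal titration calorimetry recorded the heat changes on titrating ligand into eEF1A1. Binding enthalpy and association constant (Ka) were derived from the titration profiles.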

A549 [8] = test: Antiproliferative activity against human A549 cells after 72 hrs by MTT assay; assay type: functional, cell-based; conditions: A549, 72 h
U2OS [9] = test: Antiproliferative activity against human U2OS cells after 72 hrs by MTT assay; assay type: functional, cell-based
CCRF-CEM [10] = test: Antiproliferative activity against human CCRF-CEM cells after 72 hrs by MTT assay; assay type: functional, cell-based
[11] = Antiproliferative activity against human CEM-DNR-bulk cells after 72 hrs by MTT assay; assay type: functional, cell-based
HCT-116 = test: Antiproliferative activity against human HCT116 cells after 72 hrs by MTT assay; assay type: functional, cell-based; conditions: HCT-116, 72 h
K562 [12] = test: Antiproliferative activity against human K562 cells after 72 hrs by MTT assay; assay type: functional, cell-based; conditions: K562, 72 h
K562 [13] = test: Antiproliferative activity against taxol resistant human K562 cells after 72 hrs by MTT assay; assay type: functional, cell-based; conditions: K562, 72 h
BJ [14] = test: Antiproliferative activity against human BJ cells after 72 hrs by MTT assay; assay type: cell-based
K562 [15] = test: Antiproliferative activity against taxol resistant human K562 cells by MTT assay; assay type: functional, cell-based
CCRF-CEM [16] = test: Antiproliferative activity against human CCRF-CEM cells by MTT assay; assay type: functional, cell-based
[17] = Antiproliferative activity against human CEM-DNR-bulk cells by MTT assay; assay type: functional, cell-based
U2OS [18] = test: Antiproliferative activity against human U2OS cells by MTT assay; assay type: functional, cell-based
K562 [19] = test: Antiproliferative activity against human K562 cells by MTT assay; assay type: functional, cell-based
A549 [20] = test: Antiproliferative activity against human A549 cells by MTT assay; assay type: functional, cell-based
BJ [21] = test: Antiproliferative activity against human BJ cells by MTT assay; assay type: cell-based

Sequence of Pyruvate kinase PKM (Homo sapiens) (P14618 2-531 limits assumed): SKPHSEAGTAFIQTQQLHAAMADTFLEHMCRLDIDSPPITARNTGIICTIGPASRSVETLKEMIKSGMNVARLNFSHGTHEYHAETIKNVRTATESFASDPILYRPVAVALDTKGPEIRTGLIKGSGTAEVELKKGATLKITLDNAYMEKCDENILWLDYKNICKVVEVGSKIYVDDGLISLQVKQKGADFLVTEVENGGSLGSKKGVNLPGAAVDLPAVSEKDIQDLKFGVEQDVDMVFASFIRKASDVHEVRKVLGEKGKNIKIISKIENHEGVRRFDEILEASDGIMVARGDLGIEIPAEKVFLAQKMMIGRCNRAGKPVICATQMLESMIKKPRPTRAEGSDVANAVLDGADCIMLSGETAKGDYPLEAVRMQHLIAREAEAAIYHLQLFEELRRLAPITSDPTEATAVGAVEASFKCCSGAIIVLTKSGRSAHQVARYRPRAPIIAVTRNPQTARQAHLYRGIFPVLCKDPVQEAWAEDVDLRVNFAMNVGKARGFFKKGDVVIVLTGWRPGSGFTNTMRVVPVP

Structure (SMILES): CCNc1ccc(-c2[nH]c3cc(C(=O)NCCOCCOC(=O)CCCC[C@@H]4SC[C@@H]5NC(=O)N[C@@H]54)ccc3c(=O)c2O)cc1[N+](=O)[O-]
Activity [1]: Active
Activity [2]: Active
Activity [3]: Active
Activity [4]: Active
Activity [5]: Active
Activity [6]: Active

Structure (SMILES): O=C1N[C@H]2[C@H](CS[C@H]2CCCCC(=O)OCCOCCOCCOCCOCCOCCOCCOCCOCCOCCNc2ccc(-c3[nH]c4ccccc4c(=O)c3O)cc2[N+](=O)[O-])N1
Activity [4]: inactive
Activity [5]: inactive
Activity [6]: inactive

Structure (SMILES): CCN(CC)c1ccc(-c2[nH]c3ccccc3c(=O)c2O)cc1[N+](=O)[O-]
IC50 (K562 [15]): 2.71 µM
IC50 (CCRF-CEM [16]): 1.72 µM
IC50 [17]: 6.75 µM
IC50 (U2OS [18]): 8.57 µM
IC50 (K562 [19]): 0.75 µM
IC50 (A549 [20]): 1.89 µM
IC50 (BJ [21]): 9.73 µM

Structure (SMILES): CCCCCNC(=O)c1ccc2c(=O)c(O)c(-c3ccc(N4CCCCC4)c(C(N)=O)c3)[nH]c2c1
Ka [7]: 5.3 ×10⁶ /M
IC50 (A549 [8]): 1.89 µM
IC50 (U2OS [9]): 0.56 µM
IC50 (CCRF-CEM [10]): 1.73 µM
IC50 [11]: 8.03 µM
IC50 (HCT-116): 0.64 µM
IC50 (K562 [12]): 2.39 µM
IC50 (K562 [13]): 32.7 µM
IC50 (BJ [14]): 10.2 µM

Structure (SMILES): NC(=O)c1cc(-c2[nH]c3cc(C(=O)NCc4ccccc4)ccc3c(=O)c2O)ccc1N1CCCCC1
Ka [7]: 1.81 ×10⁷ /M
IC50 (A549 [8]): 3.77 µM
IC50 (U2OS [9]): 0.58 µM
IC50 (CCRF-CEM [10]): 1.73 µM
IC50 [11]: > 50 µM
IC50 (HCT-116): 1.01 µM
IC50 (K562 [12]): 8.3 µM
IC50 (K562 [13]): > 50 µM
IC50 (BJ [14]): > 50 µM

Structure (SMILES): O=c1c(O)c(-c2ccc(N3CCCCC3)c([N+](=O)[O-])c2)[nH]c2ccccc12
IC50 (K562 [15]): 2.02 µM
IC50 (CCRF-CEM [16]): 1.55 µM
IC50 [17]: 3 µM
IC50 (U2OS [18]): 7.51 µM
IC50 (K562 [19]): 0.75 µM
IC50 (A549 [20]): 1.62 µM
IC50 (BJ [21]): 9.83 µM

Structure (SMILES): CCNc1ccc(-c2[nH]c3ccccc3c(=O)c2O)cc1[N+](=O)[O-]
IC50 (K562 [15]): 1.96 µM
IC50 (CCRF-CEM [16]): 1.42 µM
IC50 [17]: 3.01 µM
IC50 (U2OS [18]): 9.98 µM
IC50 (K562 [19]): 0.66 µM
IC50 (A549 [20]): 0.94 µM
IC50 (BJ [21]): 9.39 µM

Further lines, with some results ahead:

Ka [7]: inactive
IC50 (A549 [8]): > 50 µM
IC50 (U2OS [9]): 47 µM
IC50 (CCRF-CEM [10]): 26.7 µM
IC50 (HCT-116): 44.2 µM
IC50 (K562 [12]): 48 µM
IC50 (K562 [13]): 27.4 µM
Structure (SMILES): O=c1c(O)c(-c2ccccc2)[nH]c2ccccc12
IC50 [11]: 22.5 µM
IC50 (BJ [14]): > 50 µM

Ka [7]: 1.27 ×10⁷ /M
Structure (SMILES): O=C(O)/C=C/c1nn(Cc2ccc(Cl)cc2Cl)c2cc(C(F)(F)F)ccc12

Ka [7]: 1.03 ×10⁷ /M
IC50 (A549 [8]): 50 µM
IC50 (U2OS [9]): 50 µM
IC50 (CCRF-CEM [10]): 49.6 µM
IC50 (HCT-116): 50 µM
IC50 (K562 [12]): 50 µM
IC50 (K562 [13]): 50 µM
Structure (SMILES): O=C(O)c1cc(-c2[nH]c3ccccc3c(=O)c2O)ccc1N1CCOCC1
IC50 [11]: 50 µM
IC50 (BJ [14]): 50 µM

Ka [7]: 6.8 ×10⁶ /M
IC50 (A549 [8]): 44.4 µM
IC50 (U2OS [9]): 50 µM
IC50 (CCRF-CEM [10]): 16.2 µM
IC50 (HCT-116): 30.6 µM
IC50 (K562 [12]): 50 µM
IC50 (K562 [13]): 50 µM
Structure (SMILES): NC(=O)c1cc(-c2[nH]c3ccccc3c(=O)c2O)ccc1N1CCOCC1
IC50 [11]: 50 µM
IC50 (BJ [14]): 50 µM

Ka [7]: 2.9 ×10⁶ /M
IC50 (A549 [8]): 9.96 µM
IC50 (U2OS [9]): 26 µM
IC50 (CCRF-CEM [10]): 3.34 µM
IC50 (HCT-116): 4.46 µM
IC50 (K562 [12]): 7.1 µM
IC50 (K562 [13]): 6.41 µM
Structure (SMILES): NC(=O)c1cc(-c2[nH]c3ccccc3c(=O)c2O)ccc1N1CCCCC1
IC50 [11]: 21.4 µM
IC50 (BJ [14]): 48.9 µM

Ka [7]: 2.54 ×10⁶ /M
IC50 (A549 [8]): 50 µM
IC50 (U2OS [9]): 50 µM
IC50 (CCRF-CEM [10]): 49.6 µM
IC50 (HCT-116): 50 µM
IC50 (K562 [12]): 50 µM
IC50 (K562 [13]): 50 µM
Structure (SMILES): O=C(O)c1cc(-c2[nH]c3ccccc3c(=O)c2O)ccc1N1CCCCC1
IC50 [11]: 50 µM
IC50 (BJ [14]): 50 µM
